What was measured:
Staphylococcus aureus [1] = assay: Antimicrobial activity against Staphylococcus aureus clinical isolates assessed as FIC index in presence of amoxicillin after 20 hrs by drop diffusion test; type: functional
Staphylococcus aureus [2] = assay: Antimicrobial activity against Staphylococcus aureus clinical isolates from university hospital in Motol assessed as reduction in bacterial growth after 20 hrs by drop diffusion test; type: functional
[3] = system: Staphylococcus epidermidis; assay: Antimicrobial activity against Staphylococcus epidermidis assessed as reduction in bacterial growth after 20 hrs by broth microdilution assay
Staphylococcus aureus [4] = assay: Antimicrobial activity against Staphylococcus aureus clinical isolates from Liberec regional hospital assessed as reduction in bacterial growth after 20 hrs by […]; type: functional
Outline: (§1)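 Broth microdilution in LB (YPG for C. albicans) with 2-fold serial dilutions, final 0.1–100 μM. Mid-log cells grown 3–5 h at 37 °C were added at about 5 × 10^5 cfu/mL, then incubated 20 h at 37 °C with shaking. A540 was read every 15 min to build growth curves. Medium with cells served as growth control; at least three runs in duplicate.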

Pseudomonas aeruginosa [5] = assay: Antimicrobial activity against Pseudomonas aeruginosa clinical isolates assessed as reduction in bacterial growth after 20 hrs by […]; type: functional; outline: as §1
[6] = Hemolytic activity in human type RBC after 1 hr; type: ADME, cell-based, Erythrocyte; conditions: red blood cells (erythrocytes), read-out: LC50
Outline: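 Peptides at 2.5–400 μM were incubated with a 4% suspension of human erythrocytes in physiological solution for 1 h at 37 °C, then centrifuged at 250g for 5 min; supernatant A540 was read. Saline-treated cells gave 0% lysis and 0.2% Triton X-100 gave 100%. LC50 is the concentration lysing 50% of cells; duplicates in at least two independent experiments.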

Micrococcus luteus = assay: Antimicrobial activity against Micrococcus luteus assessed as reduction in bacterial growth after 20 hrs by […]; type: functional; outline: as §1
Pseudomonas aeruginosa [7] = assay: Antimicrobial activity against Pseudomonas aeruginosa 5482 assessed as reduction in bacterial growth after 20 hrs […]; type: functional; conditions: Pseudomonas aeruginosa, 5482, 20 h; outline: as §1
Pseudomonas aeruginosa [8] = assay: Antimicrobial activity against Pseudomonas aeruginosa clinical isolates assessed as FIC index in presence of rifampicin after 20 hrs by drop diffusion test; type: functional
Bacillus subtilis = assay: Antimicrobial activity against Bacillus subtilis assessed as reduction in bacterial growth after 20 hrs by […]; type: functional; outline: as §1
Pseudomonas aeruginosa [9] = assay: Antimicrobial activity against Pseudomonas aeruginosa clinical isolates assessed as FIC index in presence of tetracycline after 20 hrs by drop diffusion test; type: functional
Staphylococcus aureus [10] = assay: Antimicrobial activity against Staphylococcus aureus 6271 assessed as reduction in bacterial growth after 20 hrs by broth microdilution assay; conditions: Staphylococcus aureus, 6271, 20 h
Escherichia coli = assay: Antimicrobial activity against Escherichia coli assessed as reduction in bacterial growth after 20 hrs by […]; type: functional; outline: as §1
Candida albicans = assay: Antifungal activity against Candida albicans assessed as reduction in fungal growth after 20 hrs by […]; type: functional; outline: as §1
Staphylococcus aureus [11] = assay: Antimicrobial activity against Staphylococcus aureus clinical isolates from Liberec regional hospital assessed as reduction in bacterial growth after 20 hrs by broth microdilution assay
Pseudomonas aeruginosa [12] = assay: Ratio of MIC for Pseudomonas aeruginosa to PC50 for induction of permeabilization in Pseudomonas aeruginosa; type: functional
Outline: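 PC50: washed 10^8 cfu/mL cells in PBS pH 7 with PI 10 μg/mL, peptide 0.31–80 μM, 90 min at 37 °C dark, fluorescence 544/620 nm as % of 4 μM octenidine, interpolated from log-concentration curve.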

H-GILSSLWKKLKKIIAK-NH2
fractional inhibitory concentration index (FICI) (Staphylococcus aureus [1]): 0.56 | MIC (Staphylococcus aureus [2]): 5 µM | MIC [3]: 2 µM | MIC (Staphylococcus aureus [4]): 2 µM | MIC (Pseudomonas aeruginosa [5]): 8.8 µM | HC50 at 1 h [6]: 197 µM | MIC (Micrococcus luteus): ≤ 3 µM | MIC (Pseudomonas aeruginosa [7]): 5.3 µM | fractional inhibitory concentration index (FICI) (Pseudomonas aeruginosa [8]): 0.44 | MIC (Bacillus subtilis): ≤ 7 µM | fractional inhibitory concentration index (FICI) (Pseudomonas aeruginosa [9]): 0.65 | MIC (Staphylococcus aureus [10]): 5.3 µM | MIC (Escherichia coli): 3.4 µM | MIC (Candida albicans): 11 µM

H-GILSSLWKKLKKWIAK-NH2
MIC (Staphylococcus aureus [11]): 1.8 µM | fractional inhibitory concentration index (FICI) (Staphylococcus aureus [1]): 0.58 | MIC (Staphylococcus aureus [2]): 2 µM | Ratio (Pseudomonas aeruginosa [12]): 19 | MIC [3]: 1.6 µM | MIC (Pseudomonas aeruginosa [5]): 24 µM | HC50 at 1 h [6]: 57 µM | MIC (Micrococcus luteus): ≤ 3 µM | MIC (Pseudomonas aeruginosa [7]): 13 µM | fractional inhibitory concentration index (FICI) (Pseudomonas aeruginosa [8]): 0.29 | MIC (Bacillus subtilis): ≤ 7 µM | fractional inhibitory concentration index (FICI) (Pseudomonas aeruginosa [9]): 0.42 | MIC (Staphylococcus aureus [10]): 2.5 µM | MIC (Escherichia coli): 2.5 µM | MIC (Candida albicans): 13 µM

H-GILSSWLKKLKKIIAK-NH2
fractional inhibitory concentration index (FICI) (Staphylococcus aureus [1]): 0.37 | MIC (Staphylococcus aureus [2]): 16 µM | MIC [3]: 2 µM | MIC (Staphylococcus aureus [4]): 6.6 µM | MIC (Pseudomonas aeruginosa [5]): 5.9 µM | HC50 at 1 h [6]: > 400 µM | MIC (Micrococcus luteus): ≤ 3 µM | MIC (Pseudomonas aeruginosa [7]): 4 µM | fractional inhibitory concentration index (FICI) (Pseudomonas aeruginosa [8]): 0.4 | MIC (Bacillus subtilis): ≤ 7 µM | fractional inhibitory concentration index (FICI) (Pseudomonas aeruginosa [9]): 0.65 | MIC (Staphylococcus aureus [10]): 16 µM | MIC (Escherichia coli): 11 µM | MIC (Candida albicans): 17 µM

H-GIMSSLMKKLKKIIKK-NH2
MIC (Staphylococcus aureus [11]): 18 µM | fractional inhibitory concentration index (FICI) (Staphylococcus aureus [1]): 0.17 | MIC (Staphylococcus aureus [2]): 65 µM | MIC [3]: 1.7 µM | MIC (Pseudomonas aeruginosa [5]): 9.9 µM | HC50 at 1 h [6]: > 400 µM | MIC (Micrococcus luteus): ≤ 3 µM | MIC (Pseudomonas aeruginosa [7]): 7.1 µM | fractional inhibitory concentration index (FICI) (Pseudomonas aeruginosa [8]): 0.36 | MIC (Bacillus subtilis): ≤ 7 µM | fractional inhibitory concentration index (FICI) (Pseudomonas aeruginosa [9]): 0.63 | MIC (Staphylococcus aureus [10]): 54 µM | MIC (Escherichia coli): 22 µM | MIC (Candida albicans): 6.3 µM

H-GKLSSLWKKLKKIIAK-NH2
MIC (Staphylococcus aureus [11]): 11 µM | fractional inhibitory concentration index (FICI) (Staphylococcus aureus [1]): 0.25 | MIC (Staphylococcus aureus [2]): 27 µM | MIC [3]: 2.5 µM | MIC (Pseudomonas aeruginosa [5]): 19 µM | HC50 at 1 h [6]: > 400 µM | MIC (Micrococcus luteus): ≤ 3 µM | MIC (Pseudomonas aeruginosa [7]): 6.8 µM | fractional inhibitory concentration index (FICI) (Pseudomonas aeruginosa [8]): 0.29 | MIC (Bacillus subtilis): ≤ 7 µM | fractional inhibitory concentration index (FICI) (Pseudomonas aeruginosa [9]): 0.54 | MIC (Staphylococcus aureus [10]): 26 µM | MIC (Escherichia coli): 20 µM | MIC (Candida albicans): 34 µM

H-KILSSLLKKLKKIIAK-NH2
fractional inhibitory concentration index (FICI) (Staphylococcus aureus [1]): 0.29 | MIC (Staphylococcus aureus [2]): 10 µM | MIC [3]: 1.4 µM | MIC (Staphylococcus aureus [4]): 5.5 µM | MIC (Pseudomonas aeruginosa [5]): 16 µM | HC50 at 1 h [6]: 364 µM | MIC (Micrococcus luteus): ≤ 3 µM | MIC (Pseudomonas aeruginosa [7]): 5 µM | fractional inhibitory concentration index (FICI) (Pseudomonas aeruginosa [8]): 0.26 | MIC (Bacillus subtilis): ≤ 7 µM | fractional inhibitory concentration index (FICI) (Pseudomonas aeruginosa [9]): 0.71 | MIC (Staphylococcus aureus [10]): 32 µM | MIC (Escherichia coli): 16 µM | MIC (Candida albicans): 25 µM
